# Assay results from different studies.
# Target: Serine/threonine-protein kinase 3 (STK3, Homo sapiens, UniProt Q13188)
# One construct used (Q13188 1-491): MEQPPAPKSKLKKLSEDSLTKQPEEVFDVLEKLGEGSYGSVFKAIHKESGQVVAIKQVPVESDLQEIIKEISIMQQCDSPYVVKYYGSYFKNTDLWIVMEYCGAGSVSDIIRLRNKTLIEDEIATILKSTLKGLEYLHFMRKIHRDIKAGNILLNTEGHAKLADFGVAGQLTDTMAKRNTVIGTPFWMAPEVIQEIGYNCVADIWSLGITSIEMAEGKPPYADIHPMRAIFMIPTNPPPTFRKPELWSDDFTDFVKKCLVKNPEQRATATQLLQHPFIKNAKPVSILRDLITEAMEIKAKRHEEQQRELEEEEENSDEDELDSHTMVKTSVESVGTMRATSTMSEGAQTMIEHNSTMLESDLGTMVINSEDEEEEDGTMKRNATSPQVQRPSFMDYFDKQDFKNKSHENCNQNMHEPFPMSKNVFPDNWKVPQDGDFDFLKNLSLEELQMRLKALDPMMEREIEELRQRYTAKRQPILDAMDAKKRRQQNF
test,conditions,remaining binding,Compound
binding,1 µM,100%,Cc1cnn2ncc(-c3ccnc(N(C)C)n3)c2c1
"cell-free assay, competition with immobilised ligand",1 µM,80%,O=C(Nc1cccnn1)N1CC(C/C=C/c2cncc(Oc3ccc(C(F)(F)F)cn3)n2)C1
"binding, competition with immobilised ligand",1 µM,16%,O=C(c1ccc(Nc2ncc(Cl)c(-c3ccc(Cl)s3)n2)cc1)N1CCC(N2CCCC2)CC1
"cell-free assay, competition with immobilised ligand",5 µM,58%,FC(F)(F)Oc1cccc(-c2cnc3ccc(-c4ccncc4)nn23)c1
"binding, competition with immobilised ligand",1 µM,100%,O=C(c1ccc(Nc2nccc(-c3cc4ccccc4s3)n2)cc1)N1CCC(N2CCCC2)CC1
binding,1 µM,98%,N[C@@H]1CCN(c2nccc(-c3cnn4ncccc34)n2)C1
"cell-free assay, competition with immobilised ligand",1 µM,100%,CC(C)(O)c1cncc(-c2nc3ccc(F)cc3n2C2CC2)c1
"binding, competition with immobilised ligand",10 µM,12%,c1cncc(-c2cccc(Nc3nccc(NC4CCCCC4)n3)c2)c1
"cell-free assay, competition with immobilised ligand",1 µM,100%,O=C(O)c1cc(-c2ccc(C3CCNCC3)cc2)c2ccc(-c3ccc(C(F)(F)F)cc3)cc2c1
binding,1 µM,98%,CN(c1nccc(-c2cnn3ncccc23)n1)C1CC1
"cell-free assay, competition with immobilised ligand",1 µM,96%,Cc1c(NC(=O)c2cc(C(N)=O)nc3cc(F)ccc23)c(C(F)(F)F)nn1Cc1ccc(C#N)cc1
"binding, competition with immobilised ligand",1 µM,89%,O=C(NCC1CCOCC1)c1n[nH]cc1NC(=O)c1c(F)cccc1F
"binding, competition with immobilised ligand",0.1 µM,74%,C[C@@H](c1ccc(-n2cnc3c(N)ncnc32)cc1)N1CCc2nn(C)c(Cc3ccccc3)c2C1=O
binding,1 µM,100%,C[C@@H]1CCN(c2nccc(-c3cnn4ncccc34)n2)C1
"binding, competition with immobilised ligand",1 µM,100%,CNC(=O)[C@@H]1CC[C@@H](n2c(-c3ccc4cnccc4c3)nc3ccc(C(=O)NCc4cccc(C(N)=O)c4)cc32)C1
"cell-free assay, competition with immobilised ligand",1 µM,46%,CN(c1ccnc(CNc2nc(Nc3ccc4c(c3)CC(=O)N4)ncc2C(F)(F)F)n1)S(C)(=O)=O
binding,1 µM,100%,COc1ccnn2ncc(-c3ccnc(N(C)C)n3)c12
"cell-free assay, competition with immobilised ligand",5 µM,99%,COc1ncc2cc3ccccc3nc2c1C#N
binding,1 µM,100%,F[C@@H]1CCN(c2nccc(-c3cnn4ncccc34)n2)C1
"cell-free assay, competition with immobilised ligand",1 µM,98%,CN([C@@H]1CCc2c(CC(=O)O)c3cc(S(C)(=O)=O)ccc3n2C1)S(=O)(=O)c1ccc(F)cc1
binding,1 µM,100%,CN(CCCC(F)(F)F)c1nccc(-c2cnn3ncccc23)n1
"binding, competition with immobilised ligand",1 µM,65%,O=C(c1ccc(Nc2ncc(Cl)c(-c3cc4ccccc4s3)n2)cc1)N1CCC(N2CCCC2)CC1
